# Most compounds without a hit are left out; they make up all but 1.8% or so of the library.
# Rev-RRE block: HIV Rev-RRE protein-RNA interaction inhibition; P05866; Rev peptide-RRE RNA binding, FRET; inhibition, % at 8 µM; actives 0.79% (n = 97,000); AID 704;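 active means inhibition above the screen-wide mean plus 3 SD, cut at about 35% in these data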;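 further: 0% = median DMSO wells and 100% = median Neomycin B control wells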
#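 Assay system: Rev peptide and RRE RNA, both fluorescently labelled; times: 5 min preincubation and 15 min binding, 25 °C; detection: FRET, ex 480 nm, em 540 and 671 nm; read-out basis: % inhibition from 671/540 nm acceptor-to-donor ratio, scaled between controls; benchmarks: DMSO low control, neomycin B high control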
# PTPN22 inh 2: blocks human PTPN22 phosphatase activity. Q9Y2R2. recombinant LYP catalytic domain, DiFMUP fluorescence. inhibition, % at 2 µM. actives 0.21% (n = 96,000);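 active means inhibition at 2 µM at or above a set limit, the screen mean plus 3 SD, cut at about 24% in these data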;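 further: 0% = DMSO with enzyme and 100% = enzyme fully blocked by orthovanadate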
# FAK inh: blocks human focal adhesion kinase activity; Q05397; biochemical FAK kinase activity assay; inhibition, %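 (tested at 7 µM)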; actives 0.84% (n = 97,000); AID 727;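 further: 0% = DMSO and 100% = reference compound high control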
# LYP act: activators of human LYP (PTPN22) phosphatase; recombinant LYP, DiFMUP fluorescence; 0 = plate median, 100 = signal doubled; activation, % at 2 µM; actives 0.11% (n = 96,000); Q9Y2R2; AID 697;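 active means activation at 2 µM above a set limit, the mean plus 5 SD, cut at about 37% in these data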
# FAK inh confirm: confirmation of human focal adhesion kinase (FAK) inhibitors; shares compounds with FAK inh; FAK kinase biochemical inhibition assay; inhibition, % at 7 µM; actives 28% (n = 750)
# Starred values were filed as active, the others as inactive; nt = not tested or not shown. Unless noted, no stated cut-off is given here; in the data, active means inhibition above about 19%; inactive means the rest.
SMILES,Rev-RRE block,PTPN22 inh 2,FAK inh,LYP act,FAK inh confirm
O=C1C(Nc2ccccc2)=C(N2CCCCC2)C(=O)c2ccccc21,6,10,23*,-7,4
CCOC(=O)c1cnc2c(-c3ccccc3)c(C)nn2c1N,3,2,-2,0,nt
CC(=O)Nc1cccc(-c2csc(Nc3cc(C)ccn3)n2)c1,11,-2,3,5,nt
CCc1ccc2c(c1)CCCN2C(=O)c1ccccc1C(=O)O,14,6,23*,-6,3
Cc1ccc2[nH]c3c(N4CCCCCC4)ncnc3c2c1,1,-2,42*,-1,19
CCOc1ccc(N2C(=O)CS/C2=N/NC(=O)COc2ccc3ccccc3c2)cc1,0,2,4,1,nt
O=C(N/N=C/C=C/c1ccccc1)c1cc2c(ccc3ccccc32)o1,-21,32*,42*,-31,17
CC(=O)OCCCN1c2ccccc2Nc2nnc(-c3ccccc3)cc21,1,1,0,1,nt
CCN1C(=O)c2ccc(C(=O)Nc3nccs3)cc2C1=O,10,3,-1,-3,nt
COCCNC(=O)C(OC(=O)CC1Sc2ccccc2NC1=O)c1ccccc1 (centres undefined),10,2,1,-3,nt
CC(=O)N1CCc2cc(S(=O)(=O)NCCC(=O)N3CCN(c4ccccn4)CC3)ccc21,0,2,32*,-3,1
O=c1c(-c2nnc(SCc3ccc(Cl)c(Cl)c3)o2)cccn1Cc1ccccc1,6,22,-3,-20,nt
O=C(CSc1ccc2nnc(-c3ccc(Cl)cc3)n2n1)N1CCc2ccccc21,5,-5,-1,4,nt
Cc1cc(C)cc(OCC(=O)Nc2ccc(N3CCCC3)cc2)c1,6,16,39*,-17,40*
CCSc1nnc(NC(=O)c2csc3c2CCC(C)C3)s1 (centres undefined),9,1,-2,-3,nt
CCOc1ccc(/C=C\C(C)=N\O)cc1,2,-11,20*,8,8
CC(C)CC1C(C#N)=C(N)SC(N)=C1C#N,13,-8,-4,6,nt
CCOC(=O)c1cnc2c(-c3ccccc3)cnn2c1N,0,-6,29*,4,0
CC(C)Oc1cccc(-c2nnc(SCC(=O)Nc3ccc4c(c3)OCCO4)n2N)c1,7,0,-7,-3,nt
COc1cc(/C=N/NC(=O)Nc2cccc3nsnc23)cc(OC)c1OC,2,11,2,-8,nt
COc1ccc2[nH]c(=O)c(-c3noc(-c4ccccc4)n3)cc2c1,14,1,59*,-3,36*
CSc1ccc(Cl)c(C(=O)Nc2ccc(OCC(N)=O)cc2)c1,1,4,2,-1,nt
O=C(CNC(=O)c1ccco1)NCC(=O)OCc1ccc(Cl)cc1,3,0,39*,-3,1
Clc1ccc(OCc2nn3c(-c4ccco4)nnc3s2)c(Cl)c1,4,12,39*,-11,18
CCOC(=O)CCSc1nc(-c2ccc3c(c2)OCO3)cc(C(F)(F)F)c1C#N,17,-2,-2,2,nt
SMILES,Rev-RRE block,PTPN22 inh 2,FAK inh,LYP act,FAK inh confirm
O=C(OCC(=O)N1CCN(C(=O)c2ccco2)CC1)c1cc(-c2ccco2)nc2ccccc12,-9,13,69*,-11,17
O=C1CCCN1CCCNc1ncnc2c1[nH]c1ccc(Cl)cc12,12,-2,29*,6,4
CCOC(=O)C(C)Oc1ccsc1C(=O)OC (centres undefined),10,0,-4,4,nt
Cc1ccc(C(=O)c2c(C)oc3c2C(=O)C(=O)c2ccccc2-3)cc1,10,-2,21*,3,14
On1cnnc1-c1ccccc1,4,-11,-1,11,nt
COc1cc(OC)cc(-c2nc3nc(C)c(CCC(=O)O)c(C)n3n2)c1,7,-4,-1,1,nt
Cc1ccc2cc3cc(C(=O)NCc4ccc5c(c4)OCO5)oc3nc2c1,2,11,28*,-11,20*
COCCNC(=O)c1c(N)n(CCCn2ccnc2)c2nc3ccccc3nc12,14,-4,24*,2,-1
